≈ marks a conversion by molar mass, not a printed value. Calls of active or inactive are those of the source. Unless noted, the rule behind the calls is not given here. Some results are limits rather than exact numbers.

These results are taken from ChEMBL document CHEMBL3745639, “Structure-activity relationships for lipoprotein lipase agonists that lower plasma triglycerides in vivo” (Eur J Med Chem, 2015).

The nature of series [1]: Kinetic aqueous solubility of the compound in PBS at pH 7.4 after 2 hrs by LC-MS/MS analysis. The series is classed as physicochemical. The settings on record: read-out: Kinetic_solubility. An outline of the steps:
(§1)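 Kinetic solubility from a 10 mM DMSO stock diluted 1:100 (1% DMSO, maximum detectable 0.1 mM) into PBS pH 7.4 or HCl-adjusted PBS at about pH 1.2. Incubated at 37 °C for 2 h in sealed glass vials, centrifuged at 10000 x g, 37 °C, 20 min, then LC-MS/MS.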

Series [2] addresses T1, Lipoprotein lipase (Bos taurus) (UniProt P11151).
T1 sequence (whole entry): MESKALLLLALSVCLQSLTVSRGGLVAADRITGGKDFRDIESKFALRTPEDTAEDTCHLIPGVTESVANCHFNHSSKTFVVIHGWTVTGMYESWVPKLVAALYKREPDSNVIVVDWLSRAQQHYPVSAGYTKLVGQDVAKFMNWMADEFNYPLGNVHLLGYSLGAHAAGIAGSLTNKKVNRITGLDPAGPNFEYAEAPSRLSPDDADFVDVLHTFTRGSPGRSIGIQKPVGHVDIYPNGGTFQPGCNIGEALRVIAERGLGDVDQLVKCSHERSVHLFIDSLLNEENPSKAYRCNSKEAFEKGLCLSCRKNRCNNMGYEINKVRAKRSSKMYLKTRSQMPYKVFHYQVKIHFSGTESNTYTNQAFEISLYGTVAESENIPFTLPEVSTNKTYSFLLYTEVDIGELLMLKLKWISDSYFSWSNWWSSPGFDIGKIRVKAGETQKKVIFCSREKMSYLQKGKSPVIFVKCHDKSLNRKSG
As to the kind of experiment: Induction of bovine LPL stabilization using intralipid as substrate at 6.25 uM preincubated for 10 mins with human recombinant ANGPTL4 followed by substrate addition measured after 45 mins relative to control. An outline of the steps: (§2)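 Compound in DMSO in buffer (50 mM potassium phosphate pH 7.4, 0.15 M NaCl, 0.01% Triton X-100), with human ANGPTL4 N-terminal fragment (aa 26-184, 75 nM final) and bovine LPL (15 nM final). Preincubated 10 min at 25 °C with shaking. Stopped after 45 min with 2.5% Triton X-100, and NEFA measured enzymatically. Activity normalised between DMSO+LPL+ANGPTL4 (0%) and DMSO+LPL (100%).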

The nature of series [3]: Apparent permeability across basolateral to apical side in human Caco2 cells at 10 uM after 15 to 60 mins. It counts as ADME, cell-based. The settings on record: Caco-2. (In general: Passage across Caco-2 layers is used to estimate intestinal permeability.)
Series [4] has as its target T1, Lipoprotein lipase (Bos taurus). In words: Induction of bovine LPL stabilization using intralipid as substrate at 3.12 uM preincubated for 10 mins with human recombinant ANGPTL4 followed by substrate addition measured after 45 mins relative to control. An outline of the steps:
as §2

Series [5] shares this target. As to the kind of experiment: Induction of bovine LPL stabilization using intralipid as substrate at 12.5 uM preincubated for 10 mins with human recombinant ANGPTL4 followed by substrate addition measured after 45 mins relative to control. The method in brief:
as §2

Series [6] in a line: Half life in human plasma after 24 hrs. The series is classed as ADME, cell-free.
Series [7] can be described thus: Efflux ratio of apparent permeability from basolateral to apical over apical to basolateral side in human Caco2 cells at 10 uM after 15 to 60 mins. It counts as ADME, cell-based. The settings on record: Caco-2.
Series [8] can be described thus: Apparent permeability across apical to basolateral side in human Caco2 cells at 10 uM after 15 to 60 mins. The series is classed as ADME, cell-based. Conditions: Caco-2. An outline of the steps:
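Caco-2 monolayers washed with pre-warmed HBSS, then donor solution applied. Transport run with apical pH 6.5 and basolateral pH 7.4. Monolayer integrity checked by TEER and by mannitol permeability. Papp derived from transport rates.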

The target of series [9] is T1, Lipoprotein lipase (Bos taurus). In words: Induction of bovine LPL stabilization using intralipid as substrate at 25 uM preincubated for 10 mins with human recombinant ANGPTL4 followed by substrate addition measured after 45 mins relative to control. An outline of the steps: as §2
The next series deals with T2, Lipoprotein lipase (Bos taurus, UniProt P11151).
T2 sequence (P11151 whole entry): T1 sequence (whole entry)
In words: Induction of bovine LPL stabilization using intralipid as substrate preincubated for 10 mins with human recombinant ANGPTL4 followed by substrate addition measured after 45 mins relative to control. The method in brief:
as §2

Another series deals with Mus musculus. As to the kind of experiment: Hypolipidemic activity in C57B16/J mouse assessed as reduction in plasma triglyceride level at 10 mg/kg, ip qd administered for 4 days followed by olive oil injection through oral gavage one hour post last dose measured at 180 mins. It counts as functional, organism-based. The method in brief: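 Female C57B16/J mice, 8-9 weeks, about 18 g, n = 8/group. Given 10 mg/kg i.p. once daily for 4 days, 0.5 ml in PBS pH 7.4 with 3% DMSO and 0.2% Triton X-100. Fasted 8 h before the last dose, then 0.2 ml oral olive oil gavage 1 h after it. Tail-vein EDTA plasma taken at baseline and every 60 min to 180 min. TG measured enzymatically, reported as mean ± SD.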

A short description of series [10]: Stability of the compound in human plasma after 4 hrs at 37 degC by mass spectrometric analysis. The settings on record: read-out: Stability. The series is classed as ADME, cell-free. The method in brief: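 Plasma test solution (pooled human plasma, typically 10 μM compound) held at 37 °C for 4 h, matching the dialysis time. A reference sample was frozen immediately. Proteins precipitated with methanol containing warfarin, then LC-MS/MS. Stability expressed on a relative basis.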

Series [11] can be described thus: Kinetic aqueous solubility of the compound in PBS at pH 1.2 after 2 hrs by LC-Ms analysis. It counts as physicochemical. Conditions: read-out: Kinetic_solubility. An outline of the steps:
as §1

A short description of series [12]: Fraction unbound in human plasma at 10 uM after 4 hrs by rapid equilibrium dialysis method. The series is classed as ADME, cell-free. The method in brief:
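Rapid equilibrium dialysis of pooled human plasma from two male and two female non-smoking donors. Compound typically 10 μM final, dialysed against isotonic phosphate buffer pH 7.4 at 37 °C for 4 h with rapid rotation. Proteins precipitated with methanol containing warfarin internal standard, then both compartments analysed by LC-MS/MS.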
(In general: In equilibrium dialysis free small molecules cross a membrane that holds back macromolecules.)

The nature of series [13]: Intrinsic clearance in human liver microsomes at 1 uM after 5 to 40 mins by LC-MS/MS analysis in presence of NADPH. The settings on record: read-out: CLH. The series is classed as ADME. An outline of the steps: (§3)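 Pooled liver microsomes (0.5 mg/ml) with compound at 1 μM in 0.1 M phosphate buffer pH 7.4. Reaction started with NADPH 1 mM. Sampled at 0, 5, 15 and 40 min in duplicate, quenched with acetonitrile containing warfarin, then LC-MS/MS.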
Background: Microsomes from liver hold many membrane-bound enzymes, among them those of drug oxidation.

Series [14] can be described thus: Half life in human liver microsomes at 1 uM. It counts as ADME. An outline of the steps:
as §3

Series [15] is described as follows: Intrinsic clearance in human hepatocytes assessed per 10^6 cells at 1 uM after 10 to 60 mins by LC-MS/MS analysis in presence of NADPH. The series is classed as ADME, cell-based, Hepatocyte. Conditions: read-out: CLH. An outline of the steps:
(§4)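 Freshly isolated human hepatocytes (0.5 x 10⁶ cells/ml) in Williams medium E with compound at 1 μM. Reaction started by adding cells. Sampled at 0, 10, 30 and 60 min in duplicate, quenched with acetonitrile containing warfarin, then LC-MS/MS.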

Series [16] is described as follows: Half life in human hepatocytes at 1 uM. The series is classed as ADME, cell-based, Hepatocyte. The method in brief: as §4

As a reminder, the Papp B→A is how fast a substance crosses the layer from the basolateral side. The term half-life denotes the time in which the quantity being followed falls by half. By efflux ratio is commonly meant a quotient of directional permeabilities that is used to spot active efflux. As usually defined, the Papp A→B is the apparent permeability from the apical to the basolateral side of a cell layer. A word on the EC50: it is the concentration giving half of the maximal effect. Turning to `Cc1ccc(NC(=O)c2cc(N3C(=O)c4ccc(C(=O)O)cc4C3=O)ccc2N2CCCCC2)cc1`, the solubility kinetic at 2 h in series [1] stood at 80 µM (≈ 38.7 µg/mL). The result (in [2]; in series [4]; in the series on Mus musculus) was inactive. Moreover, the Papp B→A at 10 µM in series [3] stood at 31 ×10⁻⁶ cm/s. The values for the Activity in [5] and in [9] were 90% and 93.8%, respectively. In addition, the half-life in series [6] is 1.5 h. In series [7], the efflux ratio at 10 µM was 2.7. In addition, in series [8], the Papp A→B at 10 µM came to 12 ×10⁻⁶ cm/s. For the same compound, at Lipoprotein lipase, the EC50 was found to be 6.6 µM. For the same compound, the remaining at 4 h in series [10] came out at 2%.

For `Cc1ccc(NC(=O)c2cc(-c3cc4cc(C(=O)O)ccc4o3)ccc2N2CCCCC2)cc1`, the solubility kinetic at 2 h in [1] was below 2 µM; in series [11] it was 7 µM (≈ 3.18 µg/mL). The Activity worked out at 49.8% in series [2], 76% in series [5] and 67.9% in series [9]. In series [3], the Papp B→A at 10 µM is 1.8 ×10⁻⁶ cm/s. Moreover, the result in [4] was inactive. Moreover, in series [7], the efflux ratio at 10 µM came to 1.5. This compound also returned a Fu in [12] below 0.01%. In addition, the Papp A→B at 10 µM in [8] was determined as 1.2 ×10⁻⁶ cm/s. Further, in series [13], the microsomal CLint at 1 µM was below 17 µL/min/mg. The half-life at 1 µM in [14] was above 1.33 h; in series [16] it was 0.667 h. Moreover, the hepatocyte CLint at 1 µM in series [15] was 35 µL/min/1e6 cells. Further, in the series with Mus musculus, the result was Active. In addition, the remaining at 4 h in series [10] was 93%.
